Assay results reported in article PMC8911528 (Organic & biomolecular chemistry, 2021).

Assays:
[1] = molecular target: T1, SF3B subunit of the spliceosome (Homo sapiens, UniProt O75533+Q7RTV0); details: cited from earlier work
[2] = molecular target: T1, SF3B subunit of the spliceosome; experiment: In vitro splicing assay; assay type: biochemical; details: for reduction in splicing inhibitory potency compared to herboxidiene: relative to herboxidiene
Method in brief: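 Radiolabeled RNA splicing substrate incubated in human cell nuclear extract with a dose range of test compound or DMSO control. RNA resolved by denaturing PAGE and bands quantified by phosphorimaging. Splicing efficiency is mRNA over total substrate RNA, normalised to DMSO. IC50 (half-maximal reduction of splicing versus DMSO) is from nonlinear regression, [inhibitor] vs normalised response, on three independent measurements, with 95% confidence intervals.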

WI-38 = details: human normal fibroblast cell line WI-38; cited from earlier work
human cells = details: cited from earlier work

5(R)-hydroxy herboxidiene [Compound 6]
splicing inhibition relative to herboxidiene [1]: slightly lower splicing inhibition than herboxidiene

C=C1CC[C@H](CC(=O)O)O[C@@H]1/C(C)=C/C=C/[C@@H](C)C[C@@]1(C)O[C@@H]1[C@H](C)[C@@H](OC)[C@@H](C)O [Compound 12, 2-((2R,6S)-6-((S,2E,4E)-7-((2R,3R)-3-((2R,3R,4R)-4-hydroxy-3-methoxypentan-2-yl)-2-methyloxiran-2-yl)-6-methylhepta-2,4-dien-2-yl)-5-methylenetetrahydro-2H-pyran-2-yl)acetic acid]
IC50 [2]: 400 nM

CO[C@H]([C@@H](C)[C@H]1O[C@]1(C)C[C@H](C)/C=C/C=C(\C)[C@H]1O[C@@H](CC(=O)O)CC[C@H]1C)[C@@H](C)O [Compound 13, 2-((2R,5R,6S)-6-((S,2E,4E)-7-((2R,3R)-3-((2R,3R,4R)-4-hydroxy-3-methoxypentan-2-yl)-2-methyloxiran-2-yl)-6-methylhepta-2,4-dien-2-yl)-5-methyltetrahydro-2H-pyran-2-yl)acetic acid]
IC50 [2]: 2500 nM
reduction in splicing inhibitory potency compared to herboxidiene [2]: about 6 fold

CO[C@H]([C@@H](C)[C@H]1O[C@]1(C)C[C@H](C)/C=C/C=C(\C)[C@H]1O[C@@H](CC(=O)O)CCC12CC2)[C@@H](C)O [Compound 14, 2-((4S,6R)-4-((S,2E,4E)-7-((2R,3R)-3-((2R,3R,4R)-4-hydroxy-3-methoxypentan-2-yl)-2-methyloxiran-2-yl)-6-methylhepta-2,4-dien-2-yl)-5-oxaspiro[2.5]octan-6-yl)acetic acid]
IC50 [2]: 5200 nM
loss of splicing inhibitory activity compared to gem-dimethyl derivative ([2]; relative to gem-dimethyl derivative 15): 5 fold

CO[C@H]([C@@H](C)[C@H]1O[C@]1(C)C[C@H](C)/C=C/C=C(\C)[C@H]1O[C@@H](CC(=O)O)CCC1(C)C)[C@@H](C)O [Compound 15, 2-((2R,6S)-6-((S,2E,4E)-7-((2R,3R)-3-((2R,3R,4R)-4-hydroxy-3-methoxypentan-2-yl)-2-methyloxiran-2-yl)-6-methylhepta-2,4-dien-2-yl)-5,5-dimethyltetrahydro-2H-pyran-2-yl)acetic acid]
reduction in splicing inhibitory potency compared to herboxidiene [2]: 3 fold

CO[C@H]([C@@H](C)[C@H]1O[C@]1(C)C[C@H](C)/C=C/C=C(\C)[C@H]1O[C@@H](CC(=O)O)CC[C@@H]1C)[C@@H](C)O [herboxidiene]
cell cycle arrest (WI-38): induces both G1 and G2/M cell cycle arrest

C6 desmethyl herboxidiene [Compound 8]
anticancer activity in human cells (human cells): slightly lower
splicing inhibitory activity [1]: slightly lower splicing inhibitory activity
